Drawing on ChEMBL document CHEMBL4765349, “Design, synthesis and biological evaluation of novel N-sulfonylamidine-based derivatives as c-Met inhibitors via Cu-catalyzed three-component reaction” (Eur J Med Chem, 2020), this text covers Activity for one compound.

For test [1], the system named is A549. Put plainly: Induction of apoptosis in human A549 cells assessed as late apoptosis at 1 uM measured after 12 hrs by Annexin V-FITC/ Propidium iodide stain based flow cytometry assay relative to control. Type of test: functional. In a few lines: (§1)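 Cells double-stained with FITC-annexin V and propidium iodide, then flow cytometry gave the percentages of early and late apoptotic cells.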

The subject of test [2] is A549. Put plainly: Induction of apoptosis in human A549 cells assessed as early apoptosis at 1 uM measured after 12 hrs by Annexin V-FITC/ Propidium iodide stain based flow cytometry assay relative to control. Type of test: functional. In outline: as §1

Structures are written as SMILES.

`COc1cc2c(Oc3ccc(NC(=O)C4(C(=O)Nc5ccc(F)cc5)CC4)cc3F)ccnc2cc1OCCCN1CCOCC1` [FORETINIB]: the Activity was determined as 22.9% in test [1] and 11.25% in test [2].
